From ChEMBL document CHEMBL4613247, “Antioxidant Activity of Compounds Isolated from Elaeagnus umbellata Promotes Human Gingival Fibroblast Well-Being” (J Nat Prod, 2020)
Calls of active or inactive are those of the source. The calls are words filed in the database; no cut-off is given here.

What was measured:
[1] = system: Fibroblast; experiment: Induction of cell proliferation in human Gingival fibroblast at 0.5 to 10 uM after 72 hrs by MTS assay; format: functional, cell-based
Procedure, shortened: (§1)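 Gingival fibroblasts seeded at 1500 cells/well, then starved 6 h in noncomplete medium after 24 h. Exposed for 72 h to 5 nM–50 μM (DMSO 0.5% final), with or without H2O2 200 μM. MTS absorbance read at 490 nm and expressed as % proliferation vs control set to 100%. Mean ± SD of three replicates from two experiments.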

[2] = system: Fibroblast; experiment: Growth inhibition of human Gingival fibroblast at 50 uM after 72 hrs by MTS assay; format: cell-based; procedure, shortened: as §1
[3] = system: Fibroblast; experiment: Antioxidant activity in human Gingival fibroblast assessed as reduction in intracellular ROS level at 1 uM after 72 hrs by H2DCFDA staining based fluorescence method; format: functional, cell-based
Procedure, shortened: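 hGF (passage 4–7) seeded 5000 cells/well, treated 72 h in complete medium with or without H2O2 200 μM. Then loaded with 50 μM DCFH2-DA in PBS-glucose for 30 min. DCF fluorescence read at ex 485/em 520 nm and normalized to crystal violet absorbance at 595 nm. Expressed as % of control; three replicates, two independent experiments.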

[4] = system: Fibroblast; experiment: Growth inhibition of human Gingival fibroblast at 5 uM after 72 hrs by MTS assay; format: cell-based
Procedure, shortened: (§2)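 hGF (passage 4–7) seeded at 1500 cells/well. After 24 h, starved 6 h in noncomplete medium, then treated 72 h (5 nM–50 μM range, 0.5% DMSO final) with or without H2O2 (200 μM). Read by MTS absorbance at 490 nm as % proliferation vs control (100%). Mean ± SD, three replicates, two independent experiments.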

[5] = system: Fibroblast; experiment: Antioxidant activity in human Gingival fibroblast assessed as reduction in H202-induced intracellular ROS level by measuring ROS production at 1 to 5 uM after 72 hrs by H2DCFDA staining based fluorescence method (reference value: 181.9 +/- 7.4%); format: functional; parameters: scale not given: the % may be the effect or the level left
Procedure, shortened: (§3)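 hGF seeded 5000 cells/well, treated 72 h with or without H2O2 (200 μM); then 30 min in PBS-glucose with 50 μM DCFH2-DA. DCF fluorescence read at 485/520 nm. Cells then fixed, crystal-violet stained and SDS-solubilized, with absorbance at 595 nm. Fluorescence normalized to A595 and expressed as % of control. Mean ± SD, three replicates, two independent experiments.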

[6] = system: Fibroblast; experiment: Induction of cell proliferation in human Gingival fibroblast at 1 uM after 72 hrs by MTS assay; format: functional; procedure, shortened: as §2
[7] = system: Fibroblast; experiment: Protection against H202-induced oxidative stress in human Gingival fibroblast assessed as reduction in p53 expression at 1 to 5 uM after 72 hrs by RT-PCR analysis; format: functional, cell-based
Procedure, shortened: (§4)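 hGF (3500 cells/cm2) in complete medium, treated 72 h with or without H2O2 (200 μM). Real-time RT-PCR of total RNA for p53, p21 and p16INK4A. Levels normalized to β-actin and relative expression taken from Ct. Fold change vs control set to 1. Mean ± SD, two independent experiments in duplicate.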

[8] = system: Fibroblast; experiment: Downregulation of LPS-induced IL-6 expression in human Gingival fibroblast at 1 to 5 uM after 72 hrs by RT-PCR analysis; format: functional, cell-based
Procedure, shortened: (§5)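 hGF (3500 cells/cm2) in complete medium, 1–5 μM for 72 h with or without LPS (1 μg/mL). Total RNA extracted, then real-time RT-PCR. mRNA normalized to β-actin and relative expression calculated from Ct. Specificity checked by melting curve and gel. Fold change vs control set to 1. Mean ± SD of two independent experiments in duplicate.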

[9] = system: Fibroblast; experiment: Induction of cell cycle arrest in human Gingival fibroblast assessed as accumulation at G0/G1 phase at 1 uM incubated for 72 hrs by flow cytometry (reference value: 76.3%); format: cell-based
Procedure, shortened: (§6)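 hGF seeded at 80 000 cells/well and treated in complete medium 72 h (1–5 μM) with or without H2O2 (200 μM). Percentage of cells in G0/G1, S and G2/M measured on a Muse cell analyzer with a cell cycle kit. Mean ± SD, two replicates, two independent experiments.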

[10] = system: Fibroblast; experiment: Protection against H202-induced cell death in human Gingival fibroblast assessed as dead cell at 1 to 5 uM after 72 hrs by flow cytometry (reference value: 14.9%); format: functional
[11] = system: Fibroblast; experiment: Induction of cell cycle arrest in human Gingival fibroblast assessed as accumulation at G2/M phase at 1 uM incubated for 72 hrs by flow cytometry (reference value: 14.9%); format: cell-based; procedure, shortened: as §6
[12] = system: Fibroblast; experiment: Upregulation of IL-10 expression in LPS-stimulated human Gingival fibroblast at 1 to 5 uM after 72 hrs by RT-PCR analysis; format: functional, cell-based; procedure, shortened: as §5
[13] = system: Fibroblast; experiment: Effect on p21 mRNA expression in human Gingival fibroblast at 1 uM after 72 hrs by RT-PCR method; format: ADME, cell-based; procedure, shortened: as §4
[14] = system: Fibroblast; experiment: Induction of cell cycle arrest in human Gingival fibroblast assessed as accumulation at S phase at 1 uM incubated for 72 hrs by flow cytometry (reference value: 5%); format: cell-based; procedure, shortened: as §6
[15] = system: Fibroblast; experiment: Protection against H202-induced oxidative stress in human Gingival fibroblast assessed as reduction in p21 expression at 1 to 5 uM after 72 hrs by RT-PCR analysis; format: functional, cell-based; procedure, shortened: as §4
[16] = system: Fibroblast; experiment: Downregulation of LPS-induced IL-8 expression in human Gingival fibroblast at 1 to 5 uM after 72 hrs by RT-PCR analysis; format: functional, cell-based; procedure, shortened: as §5
[17] = system: Fibroblast; experiment: Induction of cell death in human Gingival fibroblast assessed as dead cell at 1 uM after 72 hrs by flow cytometry (reference value: 3%); format: cell-based
[18] = system: Fibroblast; experiment: Effect on p53 mRNA expression in human Gingival fibroblast at 1 uM after 72 hrs by RT-PCR method; format: ADME, cell-based; procedure, shortened: as §4
[19] = system: Fibroblast; experiment: Protection against H202-induced cell cycle blockade in human Gingival fibroblast assessed as accumulation at S phase at 1 to 5 uM after 72 hrs by flow cytometry (reference value: 11.6%); format: functional; procedure, shortened: as §6
[20] = system: Fibroblast; experiment: Effect on p16Ink4a mRNA expression in human Gingival fibroblast at 1 uM after 72 hrs by RT-PCR method; format: ADME, cell-based; procedure, shortened: as §4
[21] = system: Fibroblast; experiment: Protective activity against H202-induced cell death in human Gingival fibroblast assessed as cell proliferation after 72 hrs by MTS assay (reference value: 50.9 +/- 4%); format: functional; procedure, shortened: as §2
[22] = system: Fibroblast; experiment: Protection against H202-induced cell cycle blockade in human Gingival fibroblast assessed as accumulation at G0/G1 phase at 1 to 5 uM after 72 hrs by flow cytometry (reference value: 42.2%); format: functional; procedure, shortened: as §6
[23] = system: Fibroblast; experiment: Protection against H202-induced cell cycle blockade in human Gingival fibroblast assessed as accumulation at G2/M phase at 1 to 5 uM after 72 hrs by flow cytometry (reference value: 39.3%); format: functional; procedure, shortened: as §6
[24] = system: Fibroblast; experiment: Protection against H202-induced oxidative stress in human Gingival fibroblast assessed as reduction in p16Ink4a expression at 1 to 5 uM after 72 hrs by RT-PCR analysis; format: functional, cell-based; procedure, shortened: as §4
[25] = Induction of cell death in human Gingival fibroblast assessed as live cell at 1 uM after 72 hrs by flow cytometry (reference value: 97%); format: cell-based; settings: gingival fibroblasts, read-out: Activity
[26] = system: Fibroblast; experiment: Protection against H202-induced cell death in human Gingival fibroblast assessed as live cell at 1 to 5 uM after 72 hrs by flow cytometry (reference value: 85.1%); format: functional
[27] = system: Fibroblast; experiment: Protection against H202-induced cell cycle blockade in human Gingival fibroblast assessed as accumulation at G0/G1 phase after 72 hrs by flow cytometry (reference value: 42.2%); format: functional; procedure, shortened: as §6
[28] = system: Fibroblast; experiment: Protection against H202-induced cell cycle blockade in human Gingival fibroblast assessed as accumulation at G2/M phase after 72 hrs by flow cytometry (reference value: 39.3%); format: functional; procedure, shortened: as §6
[29] = system: Fibroblast; experiment: Antioxidant activity in human Gingival fibroblast assessed as reduction in H202-induced intracellular ROS level by measuring ROS production at […] after 72 hrs by H2DCFDA staining based fluorescence method (reference value: 181.9 +/- 7.4%); format: functional; parameters: scale not given: the % may be the effect or the level left; procedure, shortened: as §3
[30] = system: Fibroblast; experiment: Protection against H202-induced cell cycle blockade in human Gingival fibroblast assessed as accumulation at S phase after 72 hrs by flow cytometry (reference value: 11.6%); format: functional; procedure, shortened: as §6

## O=c1c(O)c(-c2ccc(O)cc2)oc2cc(O)cc(O)c12 [KAEMPFEROL]
[1]
  Activity: inactive
[2]
  growth inhibition (GI): Toxic

## O=c1c(O)c(-c2ccc(O)c(O)c2)oc2cc(O)cc(O)c12 [QUERCETIN]
[1]
  Activity: inactive
[3]
  Activity: Active
[2]
  growth inhibition (GI): Toxic

## O=c1c(O[C@@H]2O[C@H](CO)[C@H](O)[C@H](O)[C@H]2O[C@@H]2O[C@H](CO)[C@@H](O)[C@H](O)[C@H]2O)c(-c2ccc(O)cc2)oc2cc(O)cc(O)c12
[4]
  growth inhibition (GI): Toxic

## C[C@@H]1O[C@@H](Oc2cc(O)c3c(=O)c(O[C@@H]4O[C@H](CO)[C@H](O)[C@H](O)[C@H]4O[C@@H]4O[C@H](CO)[C@@H](O)[C@H](O)[C@H]4O)c(-c4ccc(O)cc4)oc3c2)[C@H](O)[C@H](O)[C@H]1O
[5]
  Activity: 124.2%
[6]
  Activity: 125.6%
[7]
  Activity: Active
[8]
  Activity: Active
[9]
  Activity: 81.5%
[10]
  Activity: 10%
[11]
  Activity: 10.5%
[12]
  Activity: Active
[13]
  Activity: Non-Toxic
[14]
  Activity: 4.8%
[15]
  Activity: Active
[16]
  Activity: Active
[17]
  Activity: 6.7%
[18]
  Activity: Non-Toxic
[19]
  Activity: 13%
[20]
  Activity: Toxic
[21]
  Activity: 68.8%
[22]
  Activity: 69.8%
[3]
  Activity: Active
[23]
  Activity: 14.2%
[24]
  Activity: Active
[25]
  viability at 72 h, 1 µM: 93.3%
[26]
  Activity: 90%

## CC(=O)N[C@@H](CS)C(=O)O [ACETYLCYSTEINE]
[27]
  Activity: 72.7%
[28]
  Activity: 18.5%
[29]
  Activity: 109.7%
[30]
  Activity: 6.4%
[21]
  Activity: 74.1%

## C[C@@H]1O[C@@H](Oc2cc(O)c3c(=O)c(O[C@@H]4O[C@H](CO)[C@H](O)[C@H](O)[C@H]4O[C@@H]4O[C@H](CO)[C@@H](O)[C@H](O)[C@H]4O)c(-c4ccc(O)c(O)c4)oc3c2)[C@H](O)[C@H](O)[C@H]1O
[4]
  growth inhibition (GI): Toxic
